Assay [1] deals with MT4. The experiment in a line: Protection of MT-4 cells against the cytopathic effect of HIV-1 (4 days). The assay is classed as functional, cell-based. The following applies: Homo sapiens, MT4, 96 h. The method, boiled down: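 MT-4 cells (1×10^4/well, RPMI/10% FCS) with compound dilutions, infected with HIV-1 IIIB at 100 CCID50 (MOI 0.01). Stock from persistently infected H9/IIIB supernatant, titrated in C8166 by syncytia scoring.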
A general note: Protection from cytopathic effect is a common read-out in antiviral testing.

In assay [2] the test system is MT4. The experiment in a line: Protection of MT-4 cells against the cytopathic effect of HIV-2 (8 days). Format: functional, cell-based. The following applies: Homo sapiens, MT4, 192 h. The procedure, abridged:
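MT-4 cells (1×10^4/well, RPMI/10% FCS) with compound dilutions, infected with HIV-2 ROD at 100 CCID50 (MOI 0.01). Stock from persistently infected CEM supernatant.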

In assay [3] the test system is MT4. The experiment in a line: Cytotoxic concentration required to reduce viability of mock-infected MT-4 cells (4 days). Format: functional. The following applies: Homo sapiens, MT4, 96 h. The method, boiled down: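 Mock-infected MT-4 cells, 1×10^4/well, incubated with serial compound dilutions (DMSO stock 100 mg/mL diluted in RPMI/10% FCS) for 4 days at 37 °C, run alongside the antiviral test.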

The nature of assay [4]: Selectivity Index measured as the ratio of CC50 to that of EC50 (HIV-2) values. Format: functional. The method, boiled down:
(§1)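 HIV-2 ROD (100 CCID50, MOI 0.01) infected 1×10^4 MT-4 cells per well in RPMI/10% FCS containing compound dilutions, made from a 100 mg/mL DMSO stock. After 8 days at 37 °C, MTT read viability. […] The CC50 comes from parallel mock-infected MT-4 cultures by MTT over 4 days. The index is the CC50/EC50 ratio.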

Assay [5] can be described thus: Selectivity Index measured as the ratio of CC50 to that of EC50 (HIV-1) values. The assay is classed as functional. The method, boiled down: (§2)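 HIV-1 IIIB (100 CCID50, MOI 0.01) was added to 1×10^4 MT-4 cells per well in RPMI/10% FCS with serial compound dilutions, made from a 100 mg/mL DMSO stock. After 4 days at 37 °C, viable cells were counted by MTT. […] SI = CC50/EC50.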

Assay [6] is described as follows: Selectivity Index measured as the ratio of CC50 to that of EC50(HIV-2) values. The assay is classed as functional. The method, boiled down: as §1
Assay [7] is described as follows: Selectivity Index measured as the ratio of CC50 to that of EC50(HIV-1) values. Format: functional. The procedure, abridged:
as §2

For orientation: EC50 means the concentration giving half of the maximal effect. High values mean lower potency in that assay, low ones higher potency in that assay. One may read the CC50 as the concentration giving 50% cytotoxicity. Low readings indicate harm at low concentration, high ones better tolerance by the cells.

Consider `C[C@H](Cn1nc2nc(N)nc(O)c2n1)OCP(=O)(O)O`, for which the EC50 in assay [1] and in assay [2] was over 400 µM in each case. The molecule also gave a CC50 in assay [3] of over 400 µM.

For the molecule `C[C@@H](Cn1nnc2c(O)nc(N)nc21)OCP(=O)(O)O`, the Selectivity index in assay [4] was over 32; in assay [5], over 33. The results for the EC50 in assay [1] and in assay [2] were 12 µM and 12.5 µM, respectively. In assay [3], this molecule registered a 50% cytotoxic concentration (CC50) of over 400 µM.

As to `C[C@H](Cn1nnc2c(O)nc(N)nc21)OCP(=O)(O)O`, the Selectivity index in assay [4] was 2; in assay [5], over 4.3. Also, the concentration giving a half-maximal response (EC50) turned out to be 93 µM in assay [1] and 200 µM in assay [2]. In assay [3], this molecule gave a half-maximal cytotoxic concentration (CC50) of over 400 µM.

With `Nc1nc2c(ncn2CCOCP(=O)(O)O)c(=O)[nH]1` [GS-438], the Selectivity index was determined as 12 in assay [4] and 12.6 in assay [5]. The values for the EC50 in assay [1] and in assay [2] were 0.19 µM and 0.2 µM, respectively. The same molecule displayed a CC50 in assay [3] of 2.4 µM.

With `C[C@H](Cn1cnc2c(O)nc(N)nc21)OCP(=O)(O)O`, the values for the Selectivity index in assay [4] and in assay [5] were 1.6 and 2.5, respectively. Further, the EC50 stood at 19 µM in assay [1] and 30 µM in assay [2]. The half-maximal cytotoxic concentration (CC50) in assay [3] is over 48 µM.

As to `Cc1cn([C@H]2C[C@H](N=[N+]=[N-])[C@@H](CO)O2)c(=O)[nH]c1=O` [ZIDOVUDINE], the CC50 in assay [3] is over 20 µM.

As for `C[C@@H](Cn1nc2nc(N)nc(O)c2n1)OCP(=O)(O)O`, the Selectivity index is over 5.5 in assay [6] and over 7.5 in assay [7]. Further, the concentration for a half-maximal effect (EC50) stood at 53 µM in assay [1] and 73 µM in assay [2]. In addition, the CC50 in assay [3] is over 400 µM.

As for `C[C@@H](Cn1cnc2c(O)nc(N)nc21)OCP(=O)(O)O`, the Selectivity index in assay [4] and in assay [5] was over 89 each time. The 50% effective concentration (EC50) in assay [1] and in assay [2] was 4.5 µM each time. In assay [3], the 50% cytotoxic concentration (CC50) was over 400 µM.
